≈ marks a conversion by molar mass, not a printed value. Starred links: 1 amine or outer side, 2 acyl side, 3 side chain; linkers in the order of their positions; H or OH if unused. Positions of bridges follow the written chain, without caps; N, C: chain ends. Non-standard residues stand in square brackets, D forms with d. Residues, ends and D or L forms follow the SMILES beside them. Chains are numbered I, II in the order given. Actinocin(1to9) = Cc1c2oc3c(C)ccc(C(=O)[*:2])c3nc-2c(C(=O)[*:1])c(N)c1=O; NMeV = CN[C@H](C(=O)O)C(C)C; Sar = CNCC(=O)O

Common to all, as to assay type: functional
For one test, the system named is Bacillus subtilis. In words: Antimicrobial activity against Bacillus subtilis ATCC 6633 after 18 hrs. As to conditions: ATCC 6633, 18 h. In outline: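 Serial broth dilution in microtiter wells. Compounds in MeOH were dispensed and the solvent evaporated in vacuo. Inoculum came from an overnight nutrient broth culture, adjusted to 10⁵ cells per mL, in NB medium. Incubation was 18 h. MIC was read as the minimal inhibitory concentration.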

The test system of the next test is Yarrowia lipolytica. In words: Antimicrobial activity against Yarrowia lipolytica HT20after 24 hrs. A digest of the protocol:
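Yeast tested by serial dilution in YMG medium. Compound films were left in wells after MeOH evaporation in vacuo. Inoculum came from an overnight YMG culture, adjusted to 10⁵ cells per mL. After 24 h incubation, the minimal inhibitory concentration was determined.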

The test system of a further test is Mucor hiemalis. In words: Antimicrobial activity against Mucor hiemalis DSM 63298 after 24 hrs. As to conditions: DSM 63298, 24 h. A digest of the protocol: (§1)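 Serial dilution in microtiter wells with YMG medium. Compounds in MeOH were dispensed and dried in vacuo. Spores were rinsed from well-grown 9-day-old YMG agar cultures with […], then adjusted to 10⁵ per mL. Concentrations ranged from 100 to 0.1 µg mL^-1 (eight levels). Incubation was 24 h. MIC was recorded.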

The test system of a further test is Penicillium griseofulvum. In words: Antimicrobial activity against Penicillium griseofulvum DSM 847 after 24 hrs. The settings on record: DSM 847, 24 h. A digest of the protocol:
as §1

Another test deals with Stachybotrys chartarum. Kind of test: Antimicrobial activity against Stachybotrys chartarum DSM 2144 after 24 hrs. As to conditions: DSM 2144, 24 h. A digest of the protocol:
as §1

The test system of the next test is Trichoderma harzianum. In words: Antimicrobial activity against Trichoderma harzianum ATCC 64870 after 24 hrs. The settings on record: ATCC 64870, 24 h. A digest of the protocol: as §1

A word on the MIC: it is the lowest concentration found to suppress growth. A higher MIC goes with a less susceptible organism. As for `CC1=C[C@@H]2[C@@H]([C@@H](/C=C/C=C/C(=O)O)[C@H]1/C(C)=C/CO)[C@H](C)CC[C@H]2O` [CARNEIC ACID B], the MIC with Bacillus subtilis stood at 50 µg/mL (≈ 144 µM); against Yarrowia lipolytica it was 25 µg/mL (≈ 72.2 µM); against Mucor hiemalis it was 12.5 µg/mL (≈ 36.1 µM); against Penicillium griseofulvum, 25 µg/mL (≈ 72.2 µM); against Stachybotrys chartarum it was 25 µg/mL (≈ 72.2 µM); against Trichoderma harzianum, 50 µg/mL (≈ 144 µM).
With `C/C=C(\C)[C@H]1C(C)=C[C@@H]2[C@@H]([C@H]1/C=C/C=C/C(=O)O)[C@H](C)CC[C@H]2O` [CARNEIC ACID A], the MIC was found to be 50 µg/mL (≈ 151 µM) in the test with Bacillus subtilis; 25 µg/mL (≈ 75.7 µM) in the test on Yarrowia lipolytica; 12.5 µg/mL (≈ 37.8 µM) in the test with Mucor hiemalis; 12 µg/mL (≈ 36.3 µM) in the test with Penicillium griseofulvum; 25 µg/mL (≈ 75.7 µM) against Stachybotrys chartarum; 50 µg/mL (≈ 151 µM) in the test on Trichoderma harzianum.
For `Oc1cccc2c(-c3ccc(O)c4c(O)cccc34)ccc(O)c12`, the MIC was 100 µg/mL (≈ 314 µM) against Bacillus subtilis; greater than 100 µg/mL against Yarrowia lipolytica; 100 µg/mL (≈ 314 µM) with Mucor hiemalis; greater than 100 µg/mL in the test with Penicillium griseofulvum; greater than 100 µg/mL in the test on Stachybotrys chartarum; greater than 100 µg/mL with Trichoderma harzianum.
Take `CC1(C)S[C@@H]2[C@H](NC(=O)Cc3ccccc3)C(=O)N2[C@H]1C(=O)O` [PENICILLIN G]: the MIC in the test with Bacillus subtilis is 3.12 µg/mL (≈ 9.33 µM); in the test on Yarrowia lipolytica, greater than 100 µg/mL; against Mucor hiemalis, greater than 100 µg/mL; with Penicillium griseofulvum it was greater than 100 µg/mL; with Stachybotrys chartarum, greater than 100 µg/mL; in the test on Trichoderma harzianum, greater than 100 µg/mL.
With `CC(=O)OC/C=C/C1=CC2=C(CO1)C(=O)[C@](C)(O)[C@H](OC(=O)c1c(C)cc(O)cc1O)C2` [RUBIGINOSIN A], the MIC with Bacillus subtilis is 50 µg/mL (≈ 113 µM); in the test on Yarrowia lipolytica, 100 µg/mL (≈ 225 µM); against Mucor hiemalis it was 25 µg/mL (≈ 56.3 µM); against Penicillium griseofulvum it was greater than 100 µg/mL; in the test with Stachybotrys chartarum, 100 µg/mL (≈ 225 µM); against Trichoderma harzianum, greater than 100 µg/mL.
In the case of `Cc1c2oc3c(C)ccc(C(=O)N[C@@H]4C(=O)N[C@H](C(C)C)C(=O)N5CCC[C@H]5C(=O)N(C)CC(=O)N(C)[C@@H](C(C)C)C(=O)O[C@@H]4C)c3nc-2c(C(=O)N[C@@H]2C(=O)N[C@H](C(C)C)C(=O)N3CCC[C@H]3C(=O)N(C)CC(=O)N(C)[C@@H](C(C)C)C(=O)O[C@@H]2C)c(N)c1=O` [DACTINOMYCIN] (I: T[dV]P[Sar][NMeV] / II: T[dV]P[Sar][NMeV]; ester I:1-I:C, II:1-II:C; linker I:N-II:N via Actinocin(1to9)), the MIC was greater than 100 µg/mL against Bacillus subtilis; 6.25 µg/mL (≈ 4.98 µM) against Yarrowia lipolytica; 3.12 µg/mL (≈ 2.49 µM) with Mucor hiemalis; 3.12 µg/mL (≈ 2.49 µM) in the test on Penicillium griseofulvum; 3.12 µg/mL (≈ 2.49 µM) in the test on Stachybotrys chartarum; 6.25 µg/mL (≈ 4.98 µM) in the test on Trichoderma harzianum.

The record behind these values is ChEMBL document CHEMBL1158042, “Carneic acids A and B, chemotaxonomically significant antimicrobial agents from the xylariaceous ascomycete Hypoxylon carneum” (2006).
